≈ marks a conversion by molar mass, not a printed value. Calls of active or inactive are those of the source. The rule behind the calls is not given here.
What was measured:
Enterococcus faecium [1] = experiment: Antibacterial activity against vancomycin-resistant Enterococcus faecium DSM 17050; assay type: functional; conditions: Enterococcus faecium, DSM 17050
Cytochrome P450 3A4 = Cytochrome P450 3A4 (Homo sapiens, UniProt P08684); experiment: Inhibition of CYP3A4; assay type: ADME
Pseudomonas aeruginosa [2] = experiment: Bacteriostatic activity against Pseudomonas aeruginosa ATCC 27853 by time kill study in presence of fetal calf serum; assay type: functional, organism-based
hERG (KCNH2) = hERG (KCNH2) (Homo sapiens, UniProt Q12809); experiment: Inhibition of human ERG at 10 uM
hERG (KCNH2), sequence (Q12809 whole entry): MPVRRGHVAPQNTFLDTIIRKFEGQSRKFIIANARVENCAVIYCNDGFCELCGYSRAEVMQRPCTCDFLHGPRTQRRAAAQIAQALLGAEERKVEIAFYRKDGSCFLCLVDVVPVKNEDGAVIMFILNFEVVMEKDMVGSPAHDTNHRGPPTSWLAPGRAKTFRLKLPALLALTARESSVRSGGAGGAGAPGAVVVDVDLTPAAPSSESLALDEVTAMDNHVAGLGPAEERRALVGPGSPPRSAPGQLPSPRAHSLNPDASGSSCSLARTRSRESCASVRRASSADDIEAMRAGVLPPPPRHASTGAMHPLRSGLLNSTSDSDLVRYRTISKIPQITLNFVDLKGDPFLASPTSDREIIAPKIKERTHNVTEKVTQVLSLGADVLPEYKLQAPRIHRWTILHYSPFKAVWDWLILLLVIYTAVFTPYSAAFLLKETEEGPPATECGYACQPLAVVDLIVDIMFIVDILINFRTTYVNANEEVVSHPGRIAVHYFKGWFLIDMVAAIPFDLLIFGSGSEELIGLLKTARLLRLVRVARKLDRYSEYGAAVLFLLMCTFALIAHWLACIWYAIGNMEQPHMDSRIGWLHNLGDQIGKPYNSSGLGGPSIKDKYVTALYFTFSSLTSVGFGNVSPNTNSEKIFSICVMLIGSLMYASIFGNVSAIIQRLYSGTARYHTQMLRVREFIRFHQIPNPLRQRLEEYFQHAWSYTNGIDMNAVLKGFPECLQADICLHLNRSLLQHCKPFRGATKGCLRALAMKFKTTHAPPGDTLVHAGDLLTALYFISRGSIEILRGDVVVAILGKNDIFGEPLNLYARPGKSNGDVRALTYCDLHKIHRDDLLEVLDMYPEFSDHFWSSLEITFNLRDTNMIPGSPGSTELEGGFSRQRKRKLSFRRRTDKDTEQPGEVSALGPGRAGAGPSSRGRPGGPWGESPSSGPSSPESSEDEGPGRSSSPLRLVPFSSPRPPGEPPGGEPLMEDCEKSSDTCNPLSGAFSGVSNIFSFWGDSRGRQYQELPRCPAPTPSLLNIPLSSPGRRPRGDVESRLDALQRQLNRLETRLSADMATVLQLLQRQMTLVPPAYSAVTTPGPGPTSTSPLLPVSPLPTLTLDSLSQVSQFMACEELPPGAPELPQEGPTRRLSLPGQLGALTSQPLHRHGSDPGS

Escherichia coli [3] = experiment: Antibacterial activity against Escherichia coli ATCC 35218 expressing LacR; assay type: functional
Staphylococcus aureus [4] = experiment: Antibacterial activity against methicillin-resistant Staphylococcus aureus ATCC 33592; assay type: functional; conditions: Staphylococcus aureus, ATCC 33592
Pseudomonas aeruginosa [5] = experiment: Antibacterial activity against Pseudomonas aeruginosa ATCC 27853; assay type: functional
Staphylococcus aureus [6] = experiment: Antibacterial activity against methicillin-resistant Staphylococcus aureus ATCC 33592 infected in mouse assessed as host survival at 80 mg/kg/day, sc relative to control; assay type: functional; conditions: ATCC 33592, sc, route subcutaneous
In short: (§1)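 Mice with MRSA ATCC33592 septicemia were dosed sc at 20, 40 or 80 mg/kg/d in 5% ethanol/5% Solutol/Tris-NaCl buffer pH 9. Survival was scored in six animals per group, and log reduction of blood bacteremia in five animals per group. Results are given as mean ± sem against the vehicle-treated group (P < 0.05 or P < 0.001).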

[7] = Chemical stability of the compound in PBS buffer up to 24 hrs at pH 7.4; assay type: physicochemical; conditions: pH 7.4, 24 h
Enterococcus faecium [8] = experiment: Antibacterial activity against vancomycin-resistant Enterococcus faecium DSM 17050 at >1 ug/mL after 48 hrs; assay type: functional, organism-based
[9] = Solubility of the compound in PBS buffer at pH 7.4; assay type: physicochemical
Staphylococcus aureus [10] = experiment: Antibacterial activity against methicillin-resistant Staphylococcus aureus ATCC 33592 infected in mouse assessed as host survival at 3 mg/kg/day, iv relative to control; assay type: functional
[11] = Clearance in Swiss mouse at 7.5 mg/kg, iv; assay type: ADME, organism-based; set-up: dose 7.5 mg/kg, route intravenous; conditions: in vivo
In short: (§2)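 Male Swiss mice dosed 7.5 mg/kg iv; plasma pharmacokinetics gave clearance, steady-state volume of distribution, Cmax and plasma half-life.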

Staphylococcus aureus [12] = experiment: Antibacterial activity against methicillin-resistant Staphylococcus aureus ATCC 33592 infected in mouse assessed as log reduction in bacteremia at 80 mg/kg/day, sc relative to control; assay type: functional; conditions: route subcutaneous; in short: as §1
Streptococcus pneumoniae [13] = experiment: Bacteriostatic activity against penicillin-resistant Streptococcus pneumoniae DSM 11865 by time kill study in presence of fetal calf serum; assay type: functional, organism-based
Staphylococcus aureus [14] = experiment: Antibacterial activity against methicillin-resistant Staphylococcus aureus ATCC 33592 infected in mouse assessed as log reduction in bacteremia at 15 mg/kg/day, iv relative to control; assay type: functional
Staphylococcus aureus [15] = experiment: Antibacterial activity against methicillin-resistant Staphylococcus aureus ATCC 33592 infected in mouse assessed as host survival at 40 mg/kg/day, sc relative to control; assay type: functional; conditions: ATCC 33592, sc, route subcutaneous; in short: as §1
Streptococcus pneumoniae [16] = experiment: Antibacterial activity against penicillin-resistant Streptococcus pneumoniae DSM 11865 at >1 ug/mL after 48 hrs; assay type: functional, organism-based
Cytochrome P450 2D6 = Cytochrome P450 2D6 (Homo sapiens, UniProt P10635); experiment: Inhibition of CYP2D6; assay type: ADME
Cytochrome P450 2D6, sequence (P10635 whole entry): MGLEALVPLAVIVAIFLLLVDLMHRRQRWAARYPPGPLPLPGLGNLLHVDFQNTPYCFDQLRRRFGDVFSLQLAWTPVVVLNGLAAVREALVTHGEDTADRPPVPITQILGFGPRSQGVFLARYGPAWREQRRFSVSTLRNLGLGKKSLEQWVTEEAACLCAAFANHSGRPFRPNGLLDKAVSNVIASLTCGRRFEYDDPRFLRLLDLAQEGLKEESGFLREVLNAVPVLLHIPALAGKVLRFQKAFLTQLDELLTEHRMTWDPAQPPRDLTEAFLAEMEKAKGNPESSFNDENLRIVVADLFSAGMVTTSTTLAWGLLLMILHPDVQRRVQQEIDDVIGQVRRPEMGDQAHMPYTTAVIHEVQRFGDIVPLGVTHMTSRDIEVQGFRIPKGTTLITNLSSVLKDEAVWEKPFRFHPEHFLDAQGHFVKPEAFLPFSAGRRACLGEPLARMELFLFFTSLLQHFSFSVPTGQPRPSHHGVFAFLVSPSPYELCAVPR

Staphylococcus aureus [17] = experiment: Antibacterial activity against methicillin-resistant Staphylococcus aureus ATCC 33592 infected in mouse assessed as host survival at 10 mg/kg/day, iv relative to control; assay type: functional
Staphylococcus aureus [18] = experiment: Antibacterial activity against methicillin-resistant Staphylococcus aureus ATCC 33592 at >1 ug/mL after 48 hrs; assay type: functional, organism-based
Enterococcus faecium [19] = experiment: Bacteriostatic activity against vancomycin-resistant Enterococcus faecium DSM 17050 by time kill study in presence of fetal calf serum; assay type: functional, organism-based
[20] = Drug degradation in PBS buffer over 24 hrs in presence of i-BuNH2; assay type: physicochemical; conditions: PBS buffer with i-BuNH2; read-out: Drug degradation
In short: (§3)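 Parent compound incubated in PBS buffer with 10 mM GSH or 10 mM i-BuNH2 for 24 h; read-out is the decrease in parent compound concentration over that period.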

Staphylococcus aureus [21] = experiment: Antibacterial activity against methicillin-resistant Staphylococcus aureus ATCC 33592 infected in mouse assessed as log reduction in bacteremia at 10 mg/kg/day, iv relative to control; assay type: functional
Staphylococcus aureus [22] = experiment: Bacteriostatic activity against methicillin-resistant Staphylococcus aureus ATCC 33592 by time kill study in presence of fetal calf serum; assay type: functional, organism-based
Staphylococcus aureus [23] = experiment: Antibacterial activity against methicillin-resistant Staphylococcus aureus ATCC 33592 infected in iv dosed mouse assessed as increase in host survival; assay type: functional, organism-based
Staphylococcus aureus [24] = experiment: Antibacterial activity against methicillin-resistant Staphylococcus aureus ATCC 33592 infected in mouse assessed as log reduction in bacteremia at 40 mg/kg/day, sc relative to control; assay type: functional; conditions: route subcutaneous; in short: as §1
[25] = Drug degradation in PBS buffer over 24 hrs in presence of GSH; assay type: physicochemical; conditions: PBS buffer with GSH; read-out: Drug degradation; in short: as §3
Staphylococcus aureus [26] = experiment: Antibacterial activity against methicillin-resistant Staphylococcus aureus ATCC 33592 infected in mouse assessed as host survival at 15 mg/kg/day, iv relative to control; assay type: functional
Staphylococcus aureus [27] = experiment: Antibacterial activity against methicillin-resistant Staphylococcus aureus ATCC 33592 infected in mouse assessed as log reduction in bacteremia at 20 mg/kg/day, sc relative to control; assay type: functional; conditions: route subcutaneous; in short: as §1
Streptococcus pneumoniae [28] = experiment: Antibacterial activity against penicillin-resistant Streptococcus pneumoniae DSM 11865; assay type: functional; conditions: Streptococcus pneumoniae, DSM 11865
[29] = Half life in Swiss mouse plasma at 7.5 mg/kg, iv; assay type: ADME, organism-based; set-up: dose 7.5 mg/kg, route intravenous; in short: as §2
Pseudomonas aeruginosa [30] = experiment: Antibacterial activity against Pseudomonas aeruginosa ATCC 27853 at >1 ug/mL after 48 hrs; assay type: functional, organism-based
Escherichia coli [31] = experiment: Bacteriostatic activity against Escherichia coli ATCC 35218 expressing LacR by time kill study in presence of fetal calf serum; assay type: functional, organism-based
[32] = Volume of distribution at steady state in Swiss mouse at 7.5 mg/kg, iv; assay type: ADME, organism-based; set-up: dose 7.5 mg/kg, route intravenous; conditions: in vivo, read-out: Vdss; in short: as §2
Staphylococcus aureus [33] = experiment: Antibacterial activity against methicillin-resistant Staphylococcus aureus ATCC 33592 infected in iv dosed mouse assessed as decrease in bacteremia; assay type: functional, organism-based
Staphylococcus aureus [34] = experiment: Antibacterial activity against methicillin-resistant Staphylococcus aureus ATCC 33592 infected in mouse assessed as log reduction in bacteremia at 3 mg/kg/day, iv relative to control; assay type: functional
Escherichia coli [35] = experiment: Antibacterial activity against Escherichia coli ATCC 35218 expressing LacR at >1 ug/mL after 48 hrs; assay type: functional, organism-based
Staphylococcus aureus [36] = experiment: Antibacterial activity against methicillin-resistant Staphylococcus aureus ATCC 33592 infected in mouse assessed as host survival at 20 mg/kg/day, sc relative to control; assay type: functional; conditions: ATCC 33592, sc, route subcutaneous; in short: as §1
[37] = Cmax in Swiss mouse at 7.5 mg/kg, iv; assay type: ADME, organism-based; set-up: dose 7.5 mg/kg, route intravenous; conditions: in vivo; in short: as §2

Cytochrome P450 3A4, sequence (P08684 whole entry): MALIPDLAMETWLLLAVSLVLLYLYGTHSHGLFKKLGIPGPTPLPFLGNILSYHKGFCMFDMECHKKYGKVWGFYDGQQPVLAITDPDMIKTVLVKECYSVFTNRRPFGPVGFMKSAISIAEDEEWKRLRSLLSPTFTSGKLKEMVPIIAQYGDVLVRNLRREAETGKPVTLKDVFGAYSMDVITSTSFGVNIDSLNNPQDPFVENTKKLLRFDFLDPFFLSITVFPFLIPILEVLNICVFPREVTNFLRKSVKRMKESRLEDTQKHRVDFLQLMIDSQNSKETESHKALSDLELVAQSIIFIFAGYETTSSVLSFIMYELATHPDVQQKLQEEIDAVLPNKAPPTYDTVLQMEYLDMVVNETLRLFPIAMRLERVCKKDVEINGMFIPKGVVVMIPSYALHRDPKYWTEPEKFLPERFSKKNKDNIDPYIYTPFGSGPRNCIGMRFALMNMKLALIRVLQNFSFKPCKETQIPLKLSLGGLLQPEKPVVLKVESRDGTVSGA

For `CCCCCCc1c(O)ccc2c1O[C@]1(C2=O)C(Cl)=C(Cl)C(=O)N1C` [ARMENIASPIROLE A], the IC80 (Enterococcus faecium [1]) was 8.2 µM, the IC50 (Cytochrome P450 3A4) was over 10 µM and the Activity (Pseudomonas aeruginosa [2]) was “inactive”. It also gave an inhibition at 10 µM (hERG (KCNH2)) of under 35%, an IC80 (Escherichia coli [3]) of over 30 µM and an IC80 (Staphylococcus aureus [4]) of 0.125 µM. For the same compound, the IC80 (Pseudomonas aeruginosa [5]) was over 30 µM, the survival at 80 mg/kg/day (Staphylococcus aureus [6]) was 50% and the Stability [7] was “Stable”. The Activity (Enterococcus faecium [8]) was “Active”, the solubility [9] was 25 µg/mL (≈ 65.1 µM) and the survival at 3 mg/kg/day (Staphylococcus aureus [10]) was 0%. For the same compound, the clearance [11] was 20 mL/min/kg, the FC (Staphylococcus aureus [12]) was 1.7 and the Activity (Streptococcus pneumoniae [13]) was “inactive”. For the same compound, the FC (Staphylococcus aureus [14]) was 2.8, the survival at 40 mg/kg/day (Staphylococcus aureus [15]) was 50% and the Activity (Streptococcus pneumoniae [16]) was “Active”. The IC50 (Cytochrome P450 2D6) was over 10 µM, the survival at 10 mg/kg/day (Staphylococcus aureus [17]) was 33% and the Activity (Staphylococcus aureus [18]) was “Active”. The Activity (Enterococcus faecium [19]) was “inactive”, the degraded at 24 h [20] was under 10% and the FC (Staphylococcus aureus [21]) was 0.9. For the same compound, the Activity (Staphylococcus aureus [22]) was “inactive”, the Survival (Staphylococcus aureus [23]) was “Dose-dependent effect” and the FC (Staphylococcus aureus [24]) was 0.8. It also gave a degraded at 24 h [25] of 30%, a survival at 15 mg/kg/day (Staphylococcus aureus [26]) of 67% and an FC (Staphylococcus aureus [27]) of 0.2. For the same compound, the IC80 (Streptococcus pneumoniae [28]) was 2.3 µM, the half-life [29] was 3 h and the Activity (Pseudomonas aeruginosa [30]) was “Active”. For the same compound, the Activity (Escherichia coli [31]) was “inactive”, the Vd [32] was 2.4 L/kg and the Activity (Staphylococcus aureus [33]) was “Dose-dependent effect”. For the same compound, the FC (Staphylococcus aureus [34]) was 0.05, the Activity (Escherichia coli [35]) was “Active” and the survival at 20 mg/kg/day (Staphylococcus aureus [36]) was 0%. The Cmax [37] was 27400 ng/mL.
